Reference: ChEMBL document CHEMBL1127420, “Syntheses of racemic and nearly optically pure ether lipids and evaluation of in vitro antineoplastic activities” (J Med Chem, 1994)

Tests used:
[1] = test system: B-lymphoblastic leukemic cell line; experiment: Cytotoxicity was assessed by measurement of cytosolic lactic dehydrogenase (LDH) leakage after 24 hr incubation with human B-lymphoblastic leukemic ([…]) cell line; format: functional; conditions: for IC50: Homo sapiens, B-lymphoblastic leukemic cell line, 24 h, read-out: ID50 (the source's name)
In short: (§1)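 Log-phase cells were washed and resuspended in phenol red-free RPMI 1640, then mixed 1:1 with lipid in serum medium. Final conditions were 5 × 10^5 cells/mL, 0–50 µg/mL ether lipid and 0.5% ethanol, in triplicate at 37 °C in 5% CO2 for 24 h. Supernatant LDH was measured with lactate/INT/PMS/NAD in Tris pH 8.2, read at 490 nm after 3 min. % cytotoxicity = (E−S)/(M−S), with M from freeze-thaw. ID50 came from nonlinear regression, mean ± SD.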

HuT78 = experiment: Cytotoxicity was assessed by measurement of cytosolic lactic dehydrogenase (LDH) leakage after 24 hr incubation with human cutaneous T-lymphoma (Hut 78) cell line; format: functional; conditions: for IC50: Homo sapiens, HuT78, 24 h, read-out: ID50 (the source's name); in short: as §1
[2] = Cytotoxicity was assessed by measurement of cytosolic lactic dehydrogenase (LDH) leakage after 24 hr incubation with freshly isolated human peripheral lymphocytes; conditions: read-out: ID50
In short: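 Peripheral lymphocytes were pooled from two unmedicated human donors and isolated by the Boyum method, giving >85% lymphocytes; viability was checked by trypan blue. Cytotoxicity was measured as 24 h LDH leakage into the medium and expressed as % of maximal freeze-thaw release after subtracting spontaneous release. ID50 came from a nonlinear regression fit of cytotoxicity versus dose.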

CCRF-CEM = experiment: Cytotoxicity was assessed by measurement of cytosolic lactic dehydrogenase (LDH) leakage after 24 hr incubation with human T-lymphoblastic leukemic (CEM) cell line; format: functional; conditions: for IC50: Homo sapiens, CCRF-CEM, 24 h, read-out: ID50 (the source's name); in short: as §1

Row | Structure (SMILES) | IC50 [1] [µg/mL] | IC50 (HuT78) [µg/mL] | CC50 at 24 h [2] [µg/mL] | IC50 (CCRF-CEM) [µg/mL] | ID50 [1] [µg/mL] | ID50 (HuT78) [µg/mL] | ID50 (CCRF-CEM) [µg/mL]
1 | CCCCCCCCCCCCCCCCCCOCC(COP(=O)(O)O[C@H](C)C[N+](C)(C)C)OC.[OH-] (stereo partly drawn) | 10.1 | 9.1 | > 100 | 2.7 | – | – | –
2 | CCCCCCCCCCCCCCCCCCOCC(COP(=O)(O)OCC[N+]1(C)CCOCC1)OC.[OH-] (stereo not drawn) | 8.4 | 3.4 | 52.1 | 2.8 | – | – | –
3 | CCCCCCCCCCCCCCCCCCOCC(COP(=O)(O)OCCN(C)C)OC.O (stereo not drawn) | 9.6 | 3.5 | 24.6 | 4.6 | – | – | –
4 | CCCCCCCCCCCCCCCCCCOCC(COP(=O)(O)OCC[N+]1(C)CCCC1)OC.[OH-] (stereo not drawn) | 13.2 | 9.3 | 22.7 | 2.7 | – | – | –
5 | CCCCCCCCCCCCCCCCCCOCC(COP(=O)(O)OC[C@H](C)[N+](C)(C)C)OC.[OH-] (stereo partly drawn) | 8.9 | 5.9 | > 100 | 2.1 | – | – | –
6 | CCCCCCCCCCCCCCCCCCOCC(COP(=O)(O)OC[C@@H](C)[N+](C)(C)C)OC.[OH-] (stereo partly drawn) | 9.9 | 6.9 | > 100 | 2 | – | – | –
7 | CCCCCCCCCCCCCCCCCCOCC(COP(=O)(O)O[C@@H](C)C[N+](C)(C)C)OC.[OH-] (stereo partly drawn) | 9.8 | 9.3 | > 100 | 2.3 | – | – | –
8 | CCCCCCCCCCCCCCCCCCOCC(COP(=O)(O)OCC[N+](C)(C)C)OC.[OH-] (stereo in doubt; 1) | – | – | – | – | 15.3 | 4.5 | 1.5
9 | CCCCCCCCCCCCCCCCCCOCC(COP(=O)(O)OCC[N+](C)(C)C)OC.[OH-] (stereo in doubt; 2) | 16.3 | 4.1 | > 100 | 1.9 | – | – | –
10 | CCCCCCCCCCCCCCCCCCOCC(COP(=O)(O)OCC[N+](C)(C)C)OC.[OH-] (stereo in doubt; 3) | – | – | – | – | 20.4 | 6.6 | 2
